In brackets after ≈: the same amount, converted by molar mass.

The values that follow come from ChEMBL document CHEMBL2157961, “Optimisation of pharmacokinetic properties in a neutral series of 11β-HSD1 inhibitors” (Bioorg Med Chem Lett, 2012).

The nature of data set [1]: Oral bioavailability in rat. In kind it is ADME, organism-based. Conditions: in vivo.
Data set [2] in a line: Lipophilicity, log D of the compound at pH 7.4. In kind it is physicochemical. Conditions: buffer.
Data set [3] can be described thus: Cmax in dog at 1 mg/kg, po and iv. In kind it is ADME, organism-based, Canis lupus familiaris. Set-up: dose 1 mg/kg, route oral. The note with it: in vivo.
Data set [4] can be described thus: Oral bioavailability in dog at 1 mg/kg. The format is ADME, organism-based, Canis lupus familiaris. The note with it: in vivo.
The next data set relates to Canis familiaris. Put plainly: Volume of distribution at steady state in dog at 1 mg/kg, po and iv. Conditions: in vivo. In kind it is ADME, organism-based, Canis lupus familiaris. Set-up: dose 1 mg/kg, route oral.
Data set [5] is described as follows: Aqueous solubility in phosphate buffer at pH 7.4 after 24 hrs. The format is physicochemical. Summed up:
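Solubility measured on crystalline material in aqueous phosphate buffer, pH 7.4, after 24 h at 25 °C.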

Data set [6] in a line: Apparent permeability across basolateral to apical side in MDCK cells at 10 uM. Conditions: dog. The format is ADME, cell-based, Canis lupus familiaris. Summed up: (§1)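 Test compound at […] incubated on cultured MDCK cell monolayers. Apparent permeability measured in both directions, apical to basolateral and basolateral to apical.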
A short description of data set [7]: Apparent permeability across apical to basolateral side in MDCK cells at 10 uM. In kind it is ADME, cell-based, Canis lupus familiaris. The note with it: dog. Put shortly:
as §1

Regarding `CCCSc1ncncc1C(=O)N[C@H]1C2CC3CC1C[C@](O)(C3)C2`, the bioavailability in data set [1] is 0%. This compound also had a pH-dependent lipophilicity (logD) in data set [2] of 2.

In data set [3], `CCCSc1nc(C)ccc1C(=O)N[C@H]1C2CC3CC1C[C@](O)(C3)C2` came in with a Cmax of 0.15 µM. The bioavailability came to 63% in data set [1] and 5% in data set [4]. In data set [2], this compound returned a logD of 2.8. The Vdss in the data set on Canis familiaris stood at 0.4 L/kg.

With `CCCSc1nc(C)ncc1C(=O)N[C@H]1C2CC3CC1C[C@](O)(C3)C2`, in data set [3], the highest level (Cmax) was 0.49 µM. The bioavailability in data set [1] was determined as 74%; in data set [4], 110%. This compound also gave a logD in data set [2] of 2.5. This compound had a Vdss in the data set on Canis familiaris of 0.3 L/kg.

With `CCCSc1nc(NC)ccc1C(=O)N[C@H]1C2CC3CC1C[C@](O)(C3)C2`, the bioavailability in data set [1] is 30%. In data set [2], the logD amounted to 3.3.

Compound `CCCSc1nc(NC)ncc1C(=O)N[C@H]1C2CC3CC1C[C@](O)(C3)C2` registered a logD in data set [2] of 2.9.

`CCCSc1nc(N(C)C)ccc1C(=O)N[C@H]1C2CC3CC1C[C@](O)(C3)C2`: the bioavailability in data set [1] turned out to be 24%. For the same compound, in data set [2], the logD was 3.8.

Turning to `CCCSc1nc(N(C)C)ncc1C(=O)N[C@H]1C2CC3CC1C[C@](O)(C3)C2`, the logD in data set [2] is 3.4.

As for `CCCSc1nc(N2CCOCC2)ccc1C(=O)N[C@H]1C2CC3CC1C[C@](O)(C3)C2`, the bioavailability in data set [1] is 64%; in data set [4] it was 0%. Also, the pH-dependent lipophilicity (logD) in data set [2] came out at 2.9. This compound returned a Vdss in the data set on Canis familiaris of 0.5 L/kg.

In the case of `CCCSc1nc(N2CCOCC2)ncc1C(=O)N[C@H]1C2CC3CC1C[C@](O)(C3)C2`, the Cmax in data set [3] stood at 0.04 µM. The bioavailability was determined as 83% in data set [1] and 10% in data set [4]. In data set [2], the logD was determined as 2.8. The same compound came in with a Vdss in the data set with Canis familiaris of 0.7 L/kg.

For the compound `CCCCc1nc(C)ncc1C(=O)N[C@H]1C2CC3CC1C[C@](O)(C3)C2`, the bioavailability in data set [1] amounted to 98%. Moreover, the logD in data set [2] was 1.6.

Take `Cc1ncc(C(=O)N[C@H]2C3CC4CC2C[C@](O)(C4)C3)c(C(C)(C)C)n1`: the bioavailability in data set [1] stood at 84%. The compound also gave a logD in data set [2] of 1.9.

Consider `Cc1ncc(C(=O)N[C@H]2C3CC4CC2C[C@](O)(C4)C3)c(CC(C)C)n1`, for which, in data set [1], the bioavailability was 100%. The logD in data set [2] was determined as 1.4.

For the compound `Cc1ncc(C(=O)N[C@H]2C3CC4CC2C[C@](O)(C4)C3)c(CC2CC2)n1`, the logD in data set [2] is 1.2.

As to `Cc1ncc(C(=O)N[C@H]2C3CC4CC2C[C@](O)(C4)C3)c(CC2CCCC2)n1`, the bioavailability in data set [1] stood at 50%. The logD in data set [2] turned out to be 2.1.

In the case of `Cc1ncc(C(=O)N[C@H]2C3CC4CC2C[C@](O)(C4)C3)c(-c2ccccc2)n1`, the logD in data set [2] was 1.1.

On to `Cc1ncc(C(=O)N[C@H]2C3CC4CC2C[C@](O)(C4)C3)c(C2CC2)n1`, for which the logD in data set [2] stood at 1.2.

On to `Cc1ncc(C(=O)N[C@H]2C3CC4CC2C[C@](O)(C4)C3)c(C2CCCC2)n1`, for which the Cmax in data set [3] was 0.17 µM. Further, the bioavailability in data set [1] was found to be 77%; in data set [4], 58%. In addition, the logD in data set [2] stood at 2. This compound also registered a Vdss with Canis familiaris of 0.9 L/kg.

Consider `Cc1ccc(C(=O)N[C@H]2C3CC4CC2C[C@](O)(C4)C3)c(C2CC2)n1`, for which, in data set [3], the Cmax turned out to be 0.26 µM. The bioavailability in data set [1] worked out at 75%; in data set [4], 37%. Moreover, the logD in data set [2] is 1.6. The same compound registered a Vdss in the data set on Canis familiaris of 0.3 L/kg.

As for `O=C(N[C@H]1C2CC3CC1C[C@](O)(C3)C2)c1ccc(N2CCOCC2)nc1C1CC1`, the peak level in data set [3] (Cmax) was 0.04 µM. Moreover, the bioavailability in data set [1] was determined as 100%; in data set [4], 25%. In data set [2], this compound yielded a logD of 2. The Vdss with Canis familiaris amounted to 0.6 L/kg.

Turning to `CCCOc1nc(N2CCOCC2)ccc1C(=O)N[C@H]1C2CC3CC1C[C@](O)(C3)C2`, in data set [1], the bioavailability was 31%. In addition, the pH-dependent lipophilicity (logD) in data set [2] turned out to be 3.8.

In turn, `Cc1nc(N2CCOCC2)ncc1C(=O)N[C@H]1C2CC3CC1C[C@](O)(C3)C2` registered a logD in data set [2] of 1.2.

As for `CC(C)(C)c1nc(N2CCOCC2)ncc1C(=O)N[C@H]1C2CC3CC1C[C@](O)(C3)C2`, the bioavailability in data set [1] was 100%. The same compound returned a logD in data set [2] of 2.6.

In turn, `O=C(N[C@H]1C2CC3CC1C[C@](O)(C3)C2)c1cnc(N2CCOCC2)nc1C1CC1` returned a Cmax in data set [3] of 0.36 µM. Also, the concentration in solution in data set [5] (solubility at 24 h) came to 240 µM (≈ 95.6 µg/mL). The bioavailability in data set [1] and in data set [4] was 100% each time. The Papp B→A at 10 µM in data set [6] came to 300 nm/s. The logD in data set [2] turned out to be 2.1. The apical-to-basolateral permeability (Papp A→B) at 10 µM in data set [7] was 190 nm/s. Further, the Vdss with Canis familiaris came out at 0.9 L/kg.

As for `O=C(N[C@H]1C2CC3CC1C[C@](O)(C3)C2)c1cnc(N2CCOCC2)nc1C1CCC1`, the bioavailability in data set [1] was found to be 45%. The compound further gave a logD in data set [2] of 2.4.

With `O=C(N[C@H]1C2CC3CC1C[C@](O)(C3)C2)c1cnc(N2CCOCC2)nc1C1CCCC1`, the bioavailability in data set [1] was found to be 67%. In data set [2], this compound showed a logD of 3.

Consider `O=C(N[C@H]1C2CC3CC1C[C@](O)(C3)C2)c1cnc(N2CCOCC2)nc1C1CCCCC1`, for which the bioavailability in data set [1] was found to be 31%. In addition, the logD in data set [2] amounted to 3.2.

The compound `CC1(c2nc(N3CCOCC3)ncc2C(=O)N[C@H]2C3CC4CC2C[C@](O)(C4)C3)CC1` yielded a log distribution coefficient (logD) in data set [2] of 1.8.

On to `CCCOc1nc(N2CCOCC2)ncc1C(=O)N[C@H]1C2CC3CC1C[C@](O)(C3)C2`, for which the bioavailability in data set [1] turned out to be 36%. Moreover, the pH-dependent lipophilicity (logD) in data set [2] was 3.
